For four compounds, EC50 results are on record in ChEMBL document CHEMBL1629438, “Selective peroxisome proliferator-activated receptor δ isosteric selenium agonists as potent anti-atherogenic agents in vivo” (Bioorg Med Chem Lett, 2010).

Type in all cases: functional, cell-based
Test [1] has as its target T1, Peroxisome proliferator-activated receptor gamma (Homo sapiens, UniProt P37231).
T1 sequence (P37231 whole entry): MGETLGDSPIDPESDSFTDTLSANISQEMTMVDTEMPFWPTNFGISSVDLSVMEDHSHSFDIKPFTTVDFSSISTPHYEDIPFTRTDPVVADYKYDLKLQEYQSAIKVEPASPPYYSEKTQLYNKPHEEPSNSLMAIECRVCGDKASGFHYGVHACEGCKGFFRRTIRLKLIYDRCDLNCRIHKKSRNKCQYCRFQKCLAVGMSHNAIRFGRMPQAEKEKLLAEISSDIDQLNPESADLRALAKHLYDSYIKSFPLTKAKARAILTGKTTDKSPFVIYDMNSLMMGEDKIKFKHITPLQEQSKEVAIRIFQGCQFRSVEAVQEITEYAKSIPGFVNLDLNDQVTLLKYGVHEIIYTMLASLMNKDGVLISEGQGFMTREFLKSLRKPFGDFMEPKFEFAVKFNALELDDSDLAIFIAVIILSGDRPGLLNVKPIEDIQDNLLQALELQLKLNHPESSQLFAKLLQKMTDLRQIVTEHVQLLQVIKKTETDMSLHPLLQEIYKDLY
Put plainly: Agonist activity at human PPAR-gamma expressed in african green monkey CV-1 cells after 24 hrs by luciferase reporter gene assay.

Test [2] has as its target T2, Peroxisome proliferator-activated receptor alpha (Homo sapiens, UniProt Q07869).
T2 sequence (Q07869 whole entry): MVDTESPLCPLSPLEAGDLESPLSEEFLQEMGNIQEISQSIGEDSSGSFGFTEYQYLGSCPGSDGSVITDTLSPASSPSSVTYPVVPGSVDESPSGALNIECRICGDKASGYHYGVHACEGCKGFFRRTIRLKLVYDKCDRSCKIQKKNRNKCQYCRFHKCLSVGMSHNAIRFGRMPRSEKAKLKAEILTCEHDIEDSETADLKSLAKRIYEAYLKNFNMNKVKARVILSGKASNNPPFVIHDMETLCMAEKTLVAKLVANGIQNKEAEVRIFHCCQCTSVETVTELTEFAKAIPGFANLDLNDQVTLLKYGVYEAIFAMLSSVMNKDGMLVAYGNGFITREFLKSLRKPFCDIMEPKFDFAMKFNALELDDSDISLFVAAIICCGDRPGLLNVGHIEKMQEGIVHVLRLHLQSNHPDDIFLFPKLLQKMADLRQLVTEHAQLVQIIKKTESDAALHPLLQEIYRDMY
Put plainly: Agonist activity at human PPAR-alpha expressed in african green monkey CV-1 cells after 24 hrs by luciferase reporter gene assay. The gist of the method: (§1)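 Cell-based co-transfection reporter assay, with EC50 values derived for each PPAR subtype.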

In test [3] the target is T3, Peroxisome proliferator-activated receptor delta (Homo sapiens, UniProt Q03181).
T3 sequence (Q03181 whole entry): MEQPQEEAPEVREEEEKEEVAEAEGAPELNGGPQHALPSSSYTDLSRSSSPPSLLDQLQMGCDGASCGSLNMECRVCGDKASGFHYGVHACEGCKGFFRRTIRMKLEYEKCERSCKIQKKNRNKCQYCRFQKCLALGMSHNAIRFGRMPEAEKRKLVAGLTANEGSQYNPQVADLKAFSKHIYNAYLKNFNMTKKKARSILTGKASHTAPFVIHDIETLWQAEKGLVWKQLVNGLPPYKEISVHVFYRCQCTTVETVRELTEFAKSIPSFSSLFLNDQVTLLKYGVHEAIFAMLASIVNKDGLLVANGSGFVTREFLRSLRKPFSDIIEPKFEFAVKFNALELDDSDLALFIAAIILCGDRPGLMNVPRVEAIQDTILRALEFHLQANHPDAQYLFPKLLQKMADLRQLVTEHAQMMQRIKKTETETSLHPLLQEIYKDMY
Description: Agonist activity at human PPAR-delta expressed in african green monkey CV-1 cells after 24 hrs by luciferase reporter gene assay. An outline of the steps:
as §1
For orientation: In a reporter assay the amount or activity of a reporter protein is the signal.

What is called EC50 is the concentration that produces a half-maximal response.

On to `Cc1cc([Se]Cc2sc(-c3ccc(C(F)(F)F)c(F)c3)nc2C)ccc1OC(C)C(=O)O` (configuration not stated), for which the results for the EC50 in test [1], in test [2] and in test [3] were more than 1000 nM, 39.4 nM and 8.5 nM, respectively.
Take `Cc1cc([Se]Cc2sc(-c3ccc(C(F)(F)F)c(F)c3)nc2C)ccc1OCC(=O)O`: the values for the EC50 in test [1], in test [2] and in test [3] were more than 1000 nM, 350 nM and 1 nM, respectively.
The like results for `CCC(Oc1ccc([Se]Cc2sc(-c3ccc(C(F)(F)F)cc3)nc2C)cc1C)C(=O)O` (configuration not stated) were, in that order, more than 1000 nM, 83.1 nM and 6.2 nM.
The like results for `CCC(Oc1ccc([Se]Cc2sc(-c3ccc(C(F)(F)F)c(F)c3)nc2C)cc1C)C(=O)O` (configuration not stated) were, in that order, 271 nM, more than 1000 nM and 7 nM.
